According to PubChem BioAssay AID623956 (The Scripps Research Institute Molecular Screening Center, 2012):
Active and inactive are the calls of the source.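 How the source made its calls: active means at least 4-fold drop in recombinant frequency versus the solvent-only control; inactive means the rest.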

system: E. coli recBCD-deleted + H. pylori AddAB/RecA, Hfr recombinant frequency; assay: recombination inhibition in AddAB/RecA E. coli, late-stage follow-up, counter-screen for AddAB inhibitor project, colony formation, p(addAB), p(recA), 20 µM (AID 623956); settings: at 20 µM; hits give high values
Summary of the method: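 Assay system: recBCD-deleted E. coli recipient carrying H. pylori addAB and recA plasmids; Compound dosing: single 20 µM compound dose, DMSO vehicle; Schedule: compound exposure 1.5 h total, including 30 min mating; Technique: colony counts on selective and non-selective plates; Read-out basis: viability-corrected recombinant frequency drop relative to DMSO.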

Row | Structure (SMILES) | fold reduction
1 | CC(=O)Nc1ccc2nc(NC(=O)c3ccc([N+](=O)[O-])o3)sc2c1 | 1.1 (inactive)
2 | O=C(Nc1ccc(N2CCOCC2)cc1)c1ccc([N+](=O)[O-])o1 | 0.8 (inactive)
3 | C=CCn1c(Sc2ncc([N+](=O)[O-])s2)n[nH]c1=O | 1.1 (inactive)
4 | O=C(NCc1cccnc1)c1ccc([N+](=O)[O-])o1 | 0.8 (inactive)
5 | Cc1ccc2nc(/C(C#N)=C\c3ccc([N+](=O)[O-])o3)[nH]c2c1 | 1 (inactive)
6 | CCn1cc(C(=O)O)c(=O)c2cnc(N3CCN(C(=S)Nc4ccccc4C(F)(F)F)CC3)nc21 | 5
7 | O=C(Nc1cccc(NC(=O)c2ccccc2Cl)c1)c1ccc([N+](=O)[O-])o1 | 0.8 (inactive)
8 | Cc1cccnc1NC(=O)c1ccc([N+](=O)[O-])o1 | 0.8 (inactive)
9 | O=C(OCC(=O)c1cccs1)c1ccc([N+](=O)[O-])o1 | 0.9 (inactive)
10 | NC(=O)c1ccsc1NC(=O)COC(=O)c1ccc([N+](=O)[O-])o1 | 1.1 (inactive)
11 | O=C(Nc1ncccn1)c1ccc([N+](=O)[O-])o1 | 0.9 (inactive)
